Published values collected from several papers.
Lines come from different studies, so protocols differ.
Target: RAC-gamma serine/threonine-protein kinase (AKT3, Homo sapiens, UniProt Q9Y243)

| Compound | test | conditions | quantity | value |
| --- | --- | --- | --- | --- |
| Cn1cc(-c2cc(F)cc(N3CCn4c(cc5c4CCCC5)C3=O)c2CO)cc(Nc2ccc(N3CCN(C4COC4)CC3)cn2)c1=O | enzyme activity, inhibitor | 0.1 µM | inhibition | 5% |
| COc1ncccc1-c1cnn2ccc(N3CCN(C(=O)OC(C)C)CC3)nc12 | binding, competition with immobilised ligand | 1 µM | remaining binding | 100% |
| O=c1[nH]c2ccccc2n1C1CCN(Cc2ccc(-c3[nH]c4cc5ncnc5cc4nc3-c3ccccc3)cc2)CC1 | cell-free assay | 0.5 µM | remaining signal | 103% |
| Nc1ncc(-c2nc(N3CCOCC3)nc(N3CCOCC3)n2)c(C(F)F)n1 | binding, competition with immobilised ligand | 10 µM | remaining binding | 59% |
| Cn1cc(-c2cccc(N3CCc4c(sc5c4CC(C)(C)C5)C3=O)c2CO)cc(Nc2ccncn2)c1=O | enzyme activity, inhibitor | 1 µM | inhibition | 6% |
| Cc1nn(C)cc1-c1nc2c(N3CCN(Cc4ccc(Cl)cc4)CC3)c(Cl)cnc2[nH]1 | binding, competition with immobilised ligand | 1 µM | remaining binding | 100% |
| Cn1cncc1[C@](O)(COc1ccc(C#N)cc1-c1ccc(OC(F)(F)F)cc1)c1ccc(C#N)cc1 | cell-free assay, competition with immobilised ligand | 1 µM | remaining binding | 100% |
| CC(C)(C)c1cc(C=C(C#N)C#N)cc(Br)c1O | enzyme activity, inhibitor | 0.5 µM | remaining activity | 111% |
| N#CC1(c2ccccn2)CCN(Cc2cc(C(=O)O)c(=O)n3ccccc23)CC1 | cell-free assay, competition with immobilised ligand | 1 µM | remaining binding | 100% |
| COc1cc(Nc2ncc(F)c(Nc3ccc4c(n3)NC(=O)C(C)(C)O4)n2)cc(OC)c1OC | binding, competition with immobilised ligand | 10 µM | inhibition | 0% |
